High-throughput results as filed in PubChem BioAssay.
RGS4 block = RGS4 inhibitors, primary screen, cell-based, HEK293 M3R inducible RGS4, calcium flux | Regulator of G-protein signaling 4 (Homo sapiens), P49798 | Fluo-4 calcium flux; active compounds read high; triggered by carbachol at its EC20 | B-score at 10 µM | 310,000 tested, 0.45% active | AID 463165, 2010;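 active = B-score, a plate-corrected calcium signal, over three deviations above library mean, with baseline fluorescence within five deviations of library mean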;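 note: RGS4 expression induced by doxycycline in cells with stable M3 receptor; B-score is computed from the integrated fluorescence ratio over baseline after carbachol; higher B-score means a larger calcium signal and so more RGS4 inhibition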
KCC2 mod = KCC2 cotransporter modulators, thallium flux, primary screen, cell-based, HEK293 KCC2, FluoZin-2 fluorescence, MLSMR; AID 1456, 2008; KCC2 cells, thallium flux FluoZin-2 fluorescence; 190,000 tested, 2.2% active; Solute carrier family 12 member 5 (Homo sapiens), Q9H2X9; B-score of Tl+ flux slope (higher = more flux/activation; lower = inhibition) at 10 µM;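 active = thallium flux slope and its plate-corrected score both differing from the plate sample mean at a set confidence after two filtering rounds, in either direction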;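 note: slope of fluorescence scaled to starting intensity during 10 to 20 s after thallium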
Target sequence (Q9H2X9 whole entry, looked up): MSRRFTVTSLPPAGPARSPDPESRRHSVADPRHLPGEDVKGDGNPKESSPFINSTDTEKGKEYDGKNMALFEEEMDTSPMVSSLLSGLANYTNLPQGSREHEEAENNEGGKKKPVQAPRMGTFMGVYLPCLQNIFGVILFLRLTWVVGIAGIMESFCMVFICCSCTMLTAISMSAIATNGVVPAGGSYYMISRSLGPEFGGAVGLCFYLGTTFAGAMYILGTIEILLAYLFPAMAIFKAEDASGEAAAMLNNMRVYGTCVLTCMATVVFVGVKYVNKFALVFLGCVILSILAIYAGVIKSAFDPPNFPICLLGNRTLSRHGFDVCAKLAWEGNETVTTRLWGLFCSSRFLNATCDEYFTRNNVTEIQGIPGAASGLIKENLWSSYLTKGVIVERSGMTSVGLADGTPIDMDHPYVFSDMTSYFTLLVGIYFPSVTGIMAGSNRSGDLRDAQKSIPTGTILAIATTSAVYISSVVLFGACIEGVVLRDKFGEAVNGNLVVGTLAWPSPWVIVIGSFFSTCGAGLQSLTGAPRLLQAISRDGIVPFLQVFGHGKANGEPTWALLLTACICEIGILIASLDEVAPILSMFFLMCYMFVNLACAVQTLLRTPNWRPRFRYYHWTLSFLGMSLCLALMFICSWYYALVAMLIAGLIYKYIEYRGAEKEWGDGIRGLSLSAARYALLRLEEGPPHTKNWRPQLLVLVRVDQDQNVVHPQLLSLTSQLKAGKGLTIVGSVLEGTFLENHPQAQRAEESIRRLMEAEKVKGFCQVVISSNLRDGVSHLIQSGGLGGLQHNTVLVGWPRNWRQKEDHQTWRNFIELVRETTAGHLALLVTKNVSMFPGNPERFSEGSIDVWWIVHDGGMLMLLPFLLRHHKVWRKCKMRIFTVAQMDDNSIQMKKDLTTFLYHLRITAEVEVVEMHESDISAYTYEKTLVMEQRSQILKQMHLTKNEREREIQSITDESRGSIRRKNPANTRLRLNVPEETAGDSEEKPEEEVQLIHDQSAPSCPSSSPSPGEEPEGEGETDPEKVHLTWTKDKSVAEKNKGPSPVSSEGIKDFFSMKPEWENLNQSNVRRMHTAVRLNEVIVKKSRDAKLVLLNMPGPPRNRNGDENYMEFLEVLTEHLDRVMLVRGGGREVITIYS
MrgX1 allo act = positive allosteric modulators of MrgX1, primary screen, HEK293 cells, Fluo-4 calcium flux; Mas-related G-protein coupled receptor member X1 (Homo sapiens), Q96LB2; FDSS; active compounds read high; B-score at 10 µM; 310,000 tested, 0.63% active; AID 588675, 2011;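 active = plate-corrected calcium response at least 3 library SD above typical, normal starting fluorescence, not activating the receptor alone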;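 note: compound read alongside a low EC10 to EC30 dose of BAM8-22 agonist; peak minus trough fluorescence over baseline measured at the second addition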
MrgX1 antagonist = antagonists of human MrgX1 receptor, primary screen, HEK293 cells, Fluo-4 calcium flux; BAM8-22 antagonism; active compounds read low; B-score at 10 µM; 310,000 tested, 1.3% active; AID 588676, 2011;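 active = calcium-response B-score plate-corrected more than 3 library SD below zero, starting fluorescence within 5 deviations, no agonist response on first addition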;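 note: peak minus trough fluorescence over baseline after final BAM8-22 challenge near maximal dose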
RGS4 pot = RGS4 potentiators or activators, primary screen, cell-based, HEK293 M3R inducible RGS4, calcium flux | carbachol calcium flux Fluo4; active compounds read low | B-score at 10 µM | 310,000 tested, 0.92% active;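 active = B-score of the integrated calcium signal more than 4 SD below the library mean, with starting fluorescence not abnormally high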;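 note: negative B-score means reduced calcium response which marks RGS4 activation or potentiation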
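Assay system: HEK293 FlpIn-TREx cells, stable M3R, doxycycline-inducible RGS4 / Probe or stimulus: carbachol, ECmax concentration / Times: overnight RGS4 induction, 30 min dye load 37 °C, 20 min compound RT / Signal: kinetic calcium fluorescence imaging with Fluo4-AM dye, 2 µM / Measure: Agonist-evoked peak-minus-minimum fluorescence over baseline, integrated ratio, B score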
MrgX1 ag = agonists of human MrgX1 receptor, primary screen, HEK293 cells, Fluo-4 calcium flux; Fluo-4 calcium fluorescence, agonist mode; active compounds read high; B-score at 10 µM; 310,000 tested, 0.44% active; AID 588627, 2011;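 active = calcium response B-score plate-corrected fluorescence ratio at least 3 library SD, with starting fluorescence B-score inside 5 SD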
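Test system: Stable human MrgX1 HEK293 cell line | Schedule: Overnight plating before 1 h dye loading | Read-out basis: Baseline-normalised fluorescence change ratio, B-scored | Detection: Kinetic calcium dye fluorescence, Fluo-4 NW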
KCC2 sec1 = KCC2 modulators in sodium-free buffer, confirmation, cell-based, HEK293 KCC2, thallium flux, secondary assay. shares compounds with KCC2 mod. 3,700 tested, 15% active. normalised thallium flux (F/F0 slope) at 10 µM. FluoZin2 fluorescence; active compounds read high;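 active = thallium flux slope above the same plate's solvent-only control mean plus 3 SD; inconclusive = the two replicate wells disagree; inactive = no significant difference from solvent-only control wells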
KCC2 bumet counter = thallium flux persisting under bumetanide in KCC2 cells, confirmation, counter-screen for KCC2 modulator project, cell-based, HEK293 KCC2, FluoZin2, secondary assay 3; shares compounds with KCC2 mod; HEK293-KCC2 + bumetanide/ouabain; active compounds read high; normalized thallium flux at 10 µM; 3,700 tested, 49% active;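 active = thallium entry rate above the same plate's blocked-transporter control wells by more than 3 SD; inconclusive = the two repeat wells disagree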;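 note: raw slope of fluorescence over initial fluorescence between 10 and 20 s after thallium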
KCC2 sec2 = KCC2 modulators without ouabain present, confirmation, cell-based, HEK293 KCC2, thallium flux, FluoZin2, secondary assay 2; shares compounds with KCC2 mod; thallium flux FluoZin2 fluorescence; actives lie on both sides; F/F0 rise rate, 10–20 s post-thallium; normalized thallium flux at 10 µM; 3,700 tested, 23% active; AID 1715, 2009;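 active = thallium flux slope more than 3 SD above or below the plate's solvent-only control mean, mostly below; inconclusive = the two repeat wells disagreed; inactive = no significant shift from solvent-only controls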
HEK counter1 = thallium flux modulation in parental HEK cells, confirmation, counter-screen for KCC2 modulator project, cell-based, counterscreen 1 | 3,700 tested, 46% active | AID 1716, 2009 | HEK293 parental cells, thallium flux FluoZin2, ouabain; baseline-ratio fluorescence slope, 10–20 s after thallium | shares compounds with KCC2 mod | thallium flux rate (normalised fluorescence) at 10 µM;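 active = thallium flux rate significantly above the same plate's solvent-only control wells, beyond their mean plus 3 SD; inconclusive = the two replicate wells gave conflicting results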
KCC2 ouabain = KCC2 inhibitors and activators, ouabain retest, confirmation, HEK-KCC2 cells. shares compounds with KCC2 mod. 3,700 tested, 48% active. raw Tl+ flux slope (below DMSO = inhibition, above = activation) at 10 µM. HEK293-KCC2, thallium flux FluoZin2 fluorescence; bidirectional: low = inhibitor, high = activator;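 active = thallium flux slope beyond 3 SD from same-plate DMSO control mean in most replicates, usually higher, sometimes lower; inconclusive = repeat tests gave conflicting results; inactive = no significant difference from controls in most replicates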;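 note: slope of initial-normalized fluorescence between seconds 10 and 20 after thallium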
HEK293 Tl flux2 = native HEK Tl+ uptake effects, second counter-screen – HEK cells, counterscreen 2, counter-screen for KCC2 modulator project, confirmation; shares compounds with KCC2 mod; HEK293 parental, thallium flux FluoZin-2 fluorescence slope; thallium flux slope at 10 µM; 3,700 tested, 33% active; AID 1718, 2009;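 active = thallium flux slope above the same plate's solvent-control mean plus 3 SD in both duplicate wells; inconclusive = duplicate wells that disagreed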;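 note: run without ouabain in cells lacking the KCC2 cotransporter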
Hits are given with their value; . = inactive; ? = inconclusive; / = not tested or not shown. Rows were chosen to be rich in hits. Some 4.7% of all compounds tested hit in one or more screens of this group.

SMILES	RGS4 block	KCC2 mod	MrgX1 allo act	MrgX1 antagonist	RGS4 pot	MrgX1 ag	KCC2 sec1	KCC2 bumet counter	KCC2 sec2	HEK counter1	KCC2 ouabain	HEK293 Tl flux2
CCOc1cc(N2CCOCC2)c(OCC)cc1NC(=O)Cc1ccc(OC)c(OC)c1	.	-4.7	.	.	.	.	.	.	.	.	.	.
O=C(COc1ccc(S(=O)(=O)N2CCOCC2)cc1)N1CCN(c2ccccc2)CC1	.	/	.	.	.	.	/	/	/	/	/	/
Fc1ccccc1-n1c(-c2ccc3ccccc3n2)n[nH]c1=S	.	4.5	.	.	.	.	.	0.022	?	?	?	.
COC(=O)C1=C(Nc2ccccc2NS(=O)(=O)c2ccc(C(F)(F)F)cc2Cl)CSC1	.	5.5	.	.	.	.	.	0.011	.	0.012	?	0.012
COCCCN1C(=O)c2ccc(C(=O)OCC(=O)N(CCC#N)c3cc(C)cc(C)c3)cc2C1=O	.	/	.	.	.	.	/	/	/	/	/	/
CCOc1cc(S(=O)(=O)NCc2ccccc2)ccc1F	.	/	.	.	.	.	?	.	0.024	.	?	.
Cc1c(C)c2ccc(OCC(=O)NCCN3CCOCC3)c(C)c2oc1=O	.	/	.	.	.	.	/	/	/	/	/	/
O=C(O)c1ccc(S(=O)(=O)N(Cc2ccccc2)C2CCCCC2)cc1	.	/	.	.	.	.	/	/	/	/	/	/
CC(=O)c1c(N2CCOCC2)[nH]c(-c2ccccc2)nc1=S	.	13	.	.	.	.	0.017	0.032	?	0.019	0.041	?
COc1ccccc1-c1nnc(SCC(=O)Nc2nc(-c3ccccc3)cs2)n1C	.	-4	.	.	.	.	?	.	.	.	0.015	.
Cc1ccc(/C(O)=C2/C(=O)C(=O)N(CCN3CCOCC3)C2c2ccccn2)cc1 (configuration not stated)	.	2.7	.	.	.	.	.	?	.	?	.	.
CCCCCCCN1N=C(C)C(C(=O)c2ccccc2)C1=O (configuration not stated)	.	3.1	.	.	.	.	.	0.024	?	0.014	0.03	0.017
Cc1ccc(C)c(N(C(=O)CCC(=O)Nc2cc(C)on2)C(C(=O)NC2CCCC2)c2ccco2)c1 (configuration not stated)	.	-4.3	.	.	.	.	?	.	?	.	.	.
NNc1nc2sc3c(c2c(=O)n1-c1ccccc1)CCCC3	.	.	.	.	.	.	/	/	/	/	/	/
COc1ccc2cc(C(N)=O)c(=Nc3ccccc3)oc2c1	.	.	.	.	.	.	/	/	/	/	/	/
O=C1CCN(C(=O)c2ccc(Cl)cc2)N1	.	-3.3	.	.	.	.	.	.	.	.	.	.
Cc1ccc(CCN2CCN=C2Nc2ccccc2)cc1	/	/	.	.	/	.	/	/	/	/	/	/
COc1ccc(C2C=C(c3ccc(C)cc3)Nc3ncnn32)cc1 (configuration not stated)	.	/	/	/	.	/	/	/	/	/	/	/
Cc1ccc(NC(=O)CCNS(=O)(=O)c2ccc3[nH]c(=O)oc3c2)c(Cl)c1	.	/	.	.	.	.	/	/	/	/	/	/
Cc1ccc(C)c(SCC(=O)Nc2nnc(-c3ccccc3)o2)c1	.	16	.	.	.	.	0.019	0.057	.	0.038	0.046	0.014
S=c1nc(-c2ccccc2)c(-c2ccccc2)n[nH]1	.	6	.	.	.	.	.	0.014	.	0.016	?	0.02
Cc1onc(-c2c(Cl)cccc2Cl)c1C(O)c1ccccc1 (configuration not stated)	.	/	.	.	.	.	/	/	/	/	/	/
COc1cccc(C(=O)C2CCCN(Cc3ccc(OC)c(Cn4cncn4)c3)C2)c1 (configuration not stated)	.	.	.	.	.	.	/	/	/	/	/	/
COc1cccc(CN(C)C(=O)/C=C/c2ccc(S(=O)(=O)N3CCCCCC3)cc2)c1	.	/	.	.	.	.	/	/	/	/	/	/
COCC(=O)Nc1cc(=O)n(C)c(=O)n1C	.	.	.	.	.	.	/	/	/	/	/	/
CC1OC(O[C@H]2CC[C@]3(C)C4C=C[C@]56OC[C@@]7(CC[C@@H](C)[C@H](C)C75)[C@H](O)C[C@@]6(C)[C@]4(C)CC[C@H]3C2(C)C)C(OC2OC(CO)C(O)C(O)C2OC2OCC(O)C(O)C2O)C(O)C1O (some centres not stated)	.	39.5	/	/	-7.54	/	0.0129	0.0464	.	.	?	.
